# Experiments:
# Type in all cases: functional
# RPMI-8226 = experiment: Growth inhibition of human RPMI-8226 cells assessed as cell growth at 10 uM incubated for 48 hrs by sulforhodamine B assay relative to control; conditions: read-out: Activity
# Outline: (§1)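 Run by the NCI Developmental Therapeutics Program as part of its 60-line human tumour panel. Each compound tested at a single 10 µM dose. Growth expressed as % relative to untreated control cells (100%).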
# MCF7 = experiment: Growth inhibition of human MCF7 cells assessed as cell growth at 100 uM incubated for 48 hrs by sulforhodamine B assay relative to control; conditions: read-out: Activity
# TK-10 = experiment: Growth inhibition of human TK-10 cells assessed as cell growth at 10 uM incubated for 48 hrs by sulforhodamine B assay relative to control; conditions: read-out: Activity; outline: as §1
# Hs-578T = experiment: Growth inhibition of human Hs-578T cells assessed as cell growth at 10 uM incubated for 48 hrs by sulforhodamine B assay relative to control; conditions: read-out: Activity
# Outline: (§2)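 Submitted to the NCI Developmental Therapeutics Program for the NCI60 human tumour cell line panel. First screen at a single 10 µM concentration. Read-out is growth relative to untreated control cells set at 100%.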
# NCI-H522 = experiment: Growth inhibition of human NCI-H522 cells assessed as cell growth at 10 uM incubated for 48 hrs by sulforhodamine B assay relative to control; conditions: read-out: Activity; outline: as §2
# NCI-H322M = experiment: Growth inhibition of human NCI-H322M cells assessed as cell growth at 10 uM incubated for 48 hrs by sulforhodamine B assay relative to control; conditions: read-out: Activity; outline: as §2
# CAKI-1 = experiment: Growth inhibition of human CAKI-1 cells assessed as cell growth at 10 uM incubated for 48 hrs by sulforhodamine B assay relative to control; conditions: read-out: Activity
# Outline: (§3)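 NCI Developmental Therapeutics Program NCI60 panel. Compounds that were active in the 10 µM one-dose screen went on to dose–response testing. Growth at each concentration is expressed relative to untreated control (100%). GI50 (concentration giving 50% of maximal inhibition of proliferation) and TGI (concentration giving total growth inhibition) were derived from the curves.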
# DU-145 = experiment: Growth inhibition of human DU-145 cells assessed as cell growth at 0.1 uM incubated for 48 hrs by sulforhodamine B assay relative to control; conditions: read-out: Activity; outline: as §3
# U-251 = experiment: Growth inhibition of human U-251 cells assessed as cell growth at 1 uM incubated for 48 hrs by sulforhodamine B assay relative to control; conditions: read-out: Activity
# SNB-75 = experiment: Growth inhibition of human SNB-75 cells assessed as cell growth at 10 uM incubated for 48 hrs by sulforhodamine B assay relative to control; conditions: read-out: Activity; outline: as §1
# HT-29 = experiment: Growth inhibition of human HT-29 cells assessed as cell growth at 10 uM incubated for 48 hrs by sulforhodamine B assay relative to control; conditions: read-out: Activity; outline: as §2
# CCRF-CEM = experiment: Growth inhibition of human CCRF-CEM cells assessed as cell growth at 10 uM incubated for 48 hrs by sulforhodamine B assay relative to control; conditions: read-out: Activity; outline: as §3
# SF-268 [1] = experiment: Growth inhibition of human SF-268 cells incubated for 48 hrs by sulforhodamine B assay
# Outline: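 NCI DTP 60-line human tumour panel. Dose-response curves were run only for ligands active in the initial 10 µM screen. GI50 (concentration giving 50% of maximal inhibition of proliferation) and TGI (concentration giving total growth inhibition) were derived from these curves.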
# SR = experiment: Growth inhibition of human SR cells assessed as cell growth at 10 uM incubated for 48 hrs by sulforhodamine B assay relative to control; conditions: read-out: Activity; outline: as §1
# BT-549 = experiment: Growth inhibition of human BT-549 cells assessed as cell growth at 10 uM incubated for 48 hrs by sulforhodamine B assay relative to control; conditions: read-out: Activity
# Outline: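 NCI Developmental Therapeutics Program NCI60 human tumour cell line panel, one-dose primary screen with every compound at 10 µM. Growth is expressed as % of untreated control cells (100%).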
# UACC-62 = experiment: Growth inhibition of human UACC-62 cells assessed as cell growth at 10 uM incubated for 48 hrs by sulforhodamine B assay relative to control; conditions: read-out: Activity; outline: as §1
# NCI-H226 = experiment: Growth inhibition of human NCI-H226 cells assessed as cell growth at 10 uM incubated for 48 hrs by sulforhodamine B assay relative to control; conditions: read-out: Activity; outline: as §2
# UACC-257 = experiment: Growth inhibition of human UACC-257 cells assessed as cell growth at 10 uM incubated for 48 hrs by sulforhodamine B assay relative to control; conditions: read-out: Activity; outline: as §1
# SK-MEL-28 = experiment: Growth inhibition of human SK-MEL-28 cells assessed as cell growth at 10 uM incubated for 48 hrs by sulforhodamine B assay relative to control; conditions: read-out: Activity; outline: as §1
# A549 = experiment: Growth inhibition of human A549/ATCC cells assessed as cell growth at 100 uM incubated for 48 hrs by sulforhodamine B assay relative to control; conditions: read-out: Activity; outline: as §3
# SK-OV-3 = experiment: Growth inhibition of human SK-OV-3 cells assessed as cell growth at 10 uM incubated for 48 hrs by sulforhodamine B assay relative to control; conditions: read-out: Activity; outline: as §1
# HOP-62 = experiment: Growth inhibition of human HOP-62 cells assessed as cell growth at 10 uM incubated for 48 hrs by sulforhodamine B assay relative to control; conditions: read-out: Activity; outline: as §2
# SF-268 [2] = experiment: Growth inhibition of human SF-268 cells assessed as cell growth at 10 uM incubated for 48 hrs by sulforhodamine B assay relative to control; conditions: read-out: Activity; outline: as §1
# SK-MEL-2 = experiment: Growth inhibition of human SK-MEL-2 cells assessed as cell growth at 10 uM incubated for 48 hrs by sulforhodamine B assay relative to control; conditions: read-out: Activity; outline: as §1
# LOX IMVI = experiment: Growth inhibition of human LOX IMVI cells assessed as cell growth at 10 uM incubated for 48 hrs by sulforhodamine B assay relative to control; conditions: read-out: Activity; outline: as §2
# NCI-H23 = experiment: Growth inhibition of human NCI-H23 cells assessed as cell growth at 10 uM incubated for 48 hrs by sulforhodamine B assay relative to control; conditions: read-out: Activity; outline: as §2
# K562 = experiment: Growth inhibition of human K562 cells assessed as cell growth at 10 uM incubated for 48 hrs by sulforhodamine B assay relative to control; conditions: read-out: Activity; outline: as §2
# NCI-H460 = experiment: Growth inhibition of human NCI-H460 cells assessed as cell growth at 1 uM incubated for 48 hrs by sulforhodamine B assay relative to control; conditions: read-out: Activity
# IGROV-1 = experiment: Growth inhibition of human IGROV-1 cells assessed as cell growth at 10 uM incubated for 48 hrs by sulforhodamine B assay relative to control; conditions: read-out: Activity; outline: as §2
# SW-620 = experiment: Growth inhibition of human SW-620 cells assessed as cell growth at 10 uM incubated for 48 hrs by sulforhodamine B assay relative to control; conditions: read-out: Activity; outline: as §1
# MDA-MB-231 = experiment: Growth inhibition of human MDA-MB-231 cells assessed as cell growth at 10 uM incubated for 48 hrs by sulforhodamine B assay relative to control; conditions: read-out: Activity; outline: as §2
# OVCAR-5 = experiment: Growth inhibition of human OVCAR-5 cells assessed as cell growth at 10 uM incubated for 48 hrs by sulforhodamine B assay relative to control; conditions: read-out: Activity; outline: as §1
Compound,growth at 10 µM (RPMI-8226) [%],growth at 100 µM (MCF7) [%],growth at 10 µM (TK-10) [%],growth at 10 µM (Hs-578T) [%],growth at 10 µM (NCI-H522) [%],growth at 10 µM (NCI-H322M) [%],growth at 10 µM (CAKI-1) [%],growth at 0.1 µM (DU-145) [%],growth at 1 µM (U-251) [%],growth at 10 µM (SNB-75) [%],growth at 10 µM (HT-29) [%],growth at 10 µM (CCRF-CEM) [%],GI50 (SF-268 [1]) [µM],LC50 (concentration killing 50% of cells) (SF-268 [1]) [µM],TGI (SF-268 [1]) [µM],growth at 10 µM (SR) [%],growth at 10 µM (BT-549) [%],growth at 10 µM (UACC-62) [%],growth at 10 µM (NCI-H226) [%],growth at 10 µM (UACC-257) [%],also measured
Nc1c(C(=O)Nc2ccccc2)sc2nc3c(cc12)CN(Cc1ccccc1)CC3,72,14,19,-11,70,62,56,107,101,-54,77,84,5.62,> 100,> 100,54,65,57,31,67,growth at 10 µM (SK-MEL-28): 63%; growth at 100 µM (A549): 17%; growth at 10 µM (SK-OV-3): 12%; growth at 10 µM (HOP-62): 26%; growth at 10 µM (SF-268 [2]): 38%; growth at 10 µM (SK-MEL-2): 70%; growth at 10 µM (LOX IMVI): 51%; growth at 10 µM (NCI-H23): 63%; growth at 10 µM (K562): 48%; growth at 1 µM (NCI-H460): 91%; growth at 10 µM (IGROV-1): 74%; growth at 10 µM (SW-620): 63%; growth at 10 µM (MDA-MB-231): 37%; growth at 10 µM (OVCAR-5): 70%
CN1CCc2nc3sc(C(N)=O)c(N)c3c(-c3cccs3)c2C1,12,11,1,6,9,15,11,115,90,-10,7,10,3.85,> 100,> 100,-11,10,-21,11,10,growth at 10 µM (SK-MEL-28): -2%; growth at 100 µM (A549): 9%; growth at 10 µM (SK-OV-3): 15%; growth at 10 µM (HOP-62): 1%; growth at 10 µM (SF-268 [2]): 10%; growth at 10 µM (SK-MEL-2): -28%; growth at 10 µM (LOX IMVI): 3%; growth at 10 µM (NCI-H23): 3%; growth at 10 µM (K562): 30%; growth at 1 µM (NCI-H460): 108%; growth at 10 µM (IGROV-1): 18%; growth at 10 µM (SW-620): 7%; growth at 10 µM (MDA-MB-231): 28%
